≈ marks a conversion by molar mass, not a printed value. Calls of active or inactive are those of the source. The rule behind the calls is not given here.
What was measured:
Saccharomyces cerevisiae = assay: Growth inhibition of Saccharomyces cerevisiae BY4741 after 24 hrs; assay type: functional; conditions: for MIC50: BY4741, 24 h
Procedure, shortened: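 BY4741 grown overnight at 30 °C in YPD and taken at log phase (~0.6 OD660/ml), then diluted into fresh YPD at 0.01 OD660/ml. Compounds were given in 1% DMSO at twofold steps from 1 to 128. Growth at 30 °C for 24 h was read as OD660 and normalised to a DMSO-only control. MIC50 (50% growth inhibition) was derived from relative growth versus log10 concentration.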

[1] = target: T1, Type II restriction enzyme XhoI (Xanthomonas vasicola) (UniProt Q9KVZ7); assay: Inhibition of Xanthomonas vasicola XhoI assessed as pBSKS cleavage at 100 uM by endonuclease assay
T1 sequence (whole entry): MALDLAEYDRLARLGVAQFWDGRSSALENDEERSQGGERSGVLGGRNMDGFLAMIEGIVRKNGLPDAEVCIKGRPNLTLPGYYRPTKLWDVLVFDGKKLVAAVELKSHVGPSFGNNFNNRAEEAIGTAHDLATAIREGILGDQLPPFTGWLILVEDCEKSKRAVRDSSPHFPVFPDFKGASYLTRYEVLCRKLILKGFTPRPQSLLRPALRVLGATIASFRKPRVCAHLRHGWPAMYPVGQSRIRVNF
Procedure, shortened: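 Plasmid pBluescript with 1 unit XhoI in place of topoisomerase, using the relaxation protocol: 0.5 mM ATP, Tris-HCl/KCl/NaCl/EDTA/MgCl2/glycerol buffer pH 8.0, 1% DMSO, 37 °C for 60 min. The reaction was quenched with SDS/EDTA and treated with proteinase K. Products were resolved on 1% agarose in TBE.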

Nucleic Acid = assay: Induction of DNA intercalation in pRYG DNA at 100 uM by agarose gel electrophoresis; assay type: nucleic-acid assay
[2] = target: DNA topoisomerase 2-alpha (Homo sapiens) (UniProt P11388); assay: Inhibition of human topoisomerase 2alpha-mediated kinetoplast DNA decatenation at 100 uM
DNA topoisomerase 2-alpha (Homo sapiens), sequence (P11388 whole entry): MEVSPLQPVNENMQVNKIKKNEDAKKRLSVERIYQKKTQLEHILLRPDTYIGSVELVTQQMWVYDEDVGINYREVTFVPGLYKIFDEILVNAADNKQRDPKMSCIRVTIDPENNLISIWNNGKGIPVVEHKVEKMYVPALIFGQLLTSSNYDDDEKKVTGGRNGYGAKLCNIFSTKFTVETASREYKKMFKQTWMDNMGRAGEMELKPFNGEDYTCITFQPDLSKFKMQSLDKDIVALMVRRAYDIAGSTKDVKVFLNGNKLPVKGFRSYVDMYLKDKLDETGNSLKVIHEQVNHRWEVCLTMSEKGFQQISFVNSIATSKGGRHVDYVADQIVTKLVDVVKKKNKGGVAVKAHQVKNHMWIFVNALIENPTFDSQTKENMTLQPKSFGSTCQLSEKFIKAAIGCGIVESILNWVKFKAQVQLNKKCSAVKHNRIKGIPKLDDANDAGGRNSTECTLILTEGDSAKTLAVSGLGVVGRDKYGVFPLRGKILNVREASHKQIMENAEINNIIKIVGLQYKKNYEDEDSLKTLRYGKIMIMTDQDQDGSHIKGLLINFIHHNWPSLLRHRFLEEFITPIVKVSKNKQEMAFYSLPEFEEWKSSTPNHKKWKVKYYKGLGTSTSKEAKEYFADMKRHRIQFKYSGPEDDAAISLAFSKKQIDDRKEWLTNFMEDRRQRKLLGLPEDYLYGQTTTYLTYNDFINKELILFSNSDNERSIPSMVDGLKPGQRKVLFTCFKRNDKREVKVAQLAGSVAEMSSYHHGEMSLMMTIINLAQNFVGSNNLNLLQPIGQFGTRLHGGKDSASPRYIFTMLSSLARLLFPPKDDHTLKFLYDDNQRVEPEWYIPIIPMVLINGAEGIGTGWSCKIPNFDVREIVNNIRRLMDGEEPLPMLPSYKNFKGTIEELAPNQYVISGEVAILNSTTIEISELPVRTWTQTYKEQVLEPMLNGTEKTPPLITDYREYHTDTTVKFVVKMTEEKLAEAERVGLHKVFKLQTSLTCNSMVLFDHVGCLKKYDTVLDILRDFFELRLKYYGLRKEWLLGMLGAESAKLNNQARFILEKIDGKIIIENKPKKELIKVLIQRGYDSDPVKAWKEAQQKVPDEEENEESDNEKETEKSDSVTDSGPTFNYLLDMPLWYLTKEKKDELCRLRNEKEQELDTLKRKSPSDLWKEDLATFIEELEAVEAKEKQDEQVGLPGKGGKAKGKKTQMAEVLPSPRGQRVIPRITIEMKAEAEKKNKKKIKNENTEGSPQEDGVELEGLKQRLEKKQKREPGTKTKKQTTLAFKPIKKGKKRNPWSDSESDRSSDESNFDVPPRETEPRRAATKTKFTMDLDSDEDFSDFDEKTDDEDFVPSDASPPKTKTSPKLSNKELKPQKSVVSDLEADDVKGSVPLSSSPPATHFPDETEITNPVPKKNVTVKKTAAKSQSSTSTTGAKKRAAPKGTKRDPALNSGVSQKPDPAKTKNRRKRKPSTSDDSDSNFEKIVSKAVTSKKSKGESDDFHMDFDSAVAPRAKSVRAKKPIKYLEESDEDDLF
Procedure, shortened: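 Incubation was 60 min at 37 °C, then SDS stop and proteinase K (55 °C, 30 min). Samples ran on 1% agarose containing ethidium bromide. Activity was scored as the ratio of nicked plus supercoiled minicircles to kDNA.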

[3] = target: DNA topoisomerase 2-alpha (Homo sapiens) (UniProt P11388); assay: Inhibition of human topoisomerase 2alpha-mediated relaxation of double-stranded pRYG DNA at 100 uM by agarose gel electrophoresis
Procedure, shortened: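 Purified human topoisomerase IIα (3 units) was added last. Incubation was 37 °C for 60 min, quenched with 1% SDS/25 mM EDTA, then proteinase K. Products ran on 1% agarose in TBE without ethidium bromide and were stained afterward.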

SMILES: C[C@H]1O[C@@H](CC(=O)O)CC2=C1C(=O)c1ccccc1C2=O
- MIC50 (Saccharomyces cerevisiae): 5 µM (≈ 1.43 µg/mL)
- inhibition [1]: inactive
- Activity (Nucleic Acid): inactive
- inhibition [2]: Active

SMILES: C[C@H]1CC2=C(C(=O)c3c(O)cc(O)cc3C2=O)[C@H](O)O1
- MIC (Saccharomyces cerevisiae): inactive
- inhibition [1]: inactive
- Activity (Nucleic Acid): inactive
- inhibition [3]: inactive
- inhibition [2]: Active

SMILES: Cc1c2ccncc2c(C)c2c1[nH]c1ccccc12
- inhibition [1]: inactive
- Activity (Nucleic Acid): Active
- inhibition [3]: Active

SMILES: CC(C)Oc1cc(OC(C)C)c2c(c1)C(=O)C1=C(CO[C@@H](C)C1)C2=O
- inhibition [1]: inactive
- Activity (Nucleic Acid): inactive
- inhibition [3]: Active
- inhibition [2]: Active

SMILES: COc1cc(O)c2c(c1)C(=O)C1=C(CO[C@@H](C)C1)C2=O
- inhibition [1]: inactive
- Activity (Nucleic Acid): inactive
- inhibition [3]: Active
- inhibition [2]: Active

SMILES: COc1cc(O)c2c(c1)C(=O)C1=C(C2=O)[C@@H](C)O[C@@H](C)C1
- MIC50 (Saccharomyces cerevisiae): 5 µM (≈ 1.44 µg/mL)
- inhibition [1]: inactive
- Activity (Nucleic Acid): inactive
- inhibition [3]: inactive
- inhibition [2]: Active

SMILES: COc1cc(OC)c2c(c1)C(=O)C1=C(CO[C@@H](C)C1)C2=O
- inhibition [1]: inactive
- Activity (Nucleic Acid): inactive
- inhibition [3]: Active
- inhibition [2]: Active

SMILES: COc1cc(OC)c2c(c1)C(=O)C1=C(C2=O)[C@@H](C)O[C@@H](C)C1
- inhibition [1]: inactive
- Activity (Nucleic Acid): inactive
- inhibition [2]: Active

SMILES: C[C@H]1CC2=C(C(=O)c3ccccc3C2=O)[C@H](O)O1
- MIC (Saccharomyces cerevisiae): Active
- inhibition [1]: inactive
- Activity (Nucleic Acid): inactive
- inhibition [2]: Active

SMILES: C[C@H]1CC2=C(C(=O)c3c(O)cccc3C2=O)[C@@H](C)O1
- MIC (Saccharomyces cerevisiae): Active
- inhibition [1]: inactive
- Activity (Nucleic Acid): inactive
- inhibition [2]: Active

SMILES: COc1cccc2c1C(=O)C1=C(C[C@H](C)O[C@@H]1C)C2=O
- MIC50 (Saccharomyces cerevisiae): 80 µM (≈ 21.8 µg/mL)
- inhibition [1]: inactive
- Activity (Nucleic Acid): inactive
- inhibition [3]: inactive
- inhibition [2]: Active

SMILES: COc1cc([C@@H]2c3cc4c(cc3[C@@H](O[C@@H]3O[C@@H]5CO[C@@H](C)O[C@H]5[C@H](O)[C@H]3O)[C@H]3COC(=O)[C@H]23)OCO4)cc(OC)c1O
- inhibition [1]: inactive
- Activity (Nucleic Acid): inactive
- inhibition [3]: Active

SMILES: COc1ccc2c(c1)C(=O)C1=C(C[C@H](CC(=O)O)O[C@@H]1C)C2=O (racemic)
- MIC (Saccharomyces cerevisiae): Active
- inhibition [1]: inactive
- Activity (Nucleic Acid): inactive
- inhibition [3]: Active
- inhibition [2]: Active

SMILES: C[C@@H]1CC2=C(C(=O)c3ccccc3C2=O)[C@H](C)O1
- MIC (Saccharomyces cerevisiae): Active
- inhibition [1]: inactive
- Activity (Nucleic Acid): inactive
- inhibition [2]: Active

SMILES: C[C@H]1CC2=C(C(=O)c3ccccc3C2=O)[C@@H](C)O1
- MIC (Saccharomyces cerevisiae): Active
- inhibition [1]: inactive
- Activity (Nucleic Acid): inactive
- inhibition [2]: Active

SMILES: C[C@H]1CC2=C(CO1)C(=O)c1c(O)cc(O)cc1C2=O
- MIC (Saccharomyces cerevisiae): Active
- inhibition [1]: inactive
- Activity (Nucleic Acid): inactive
- inhibition [3]: Active
- inhibition [2]: Active
